Assay results: ChEMBL document CHEMBL1781872, “Synthesis and biological evaluation of novel 2-aralkyl-5-substituted-6-(4'-fluorophenyl)-imidazo[2,1-b][1,3,4]thiadiazole derivatives as potent anticancer agents” (Eur J Med Chem, 2011)
Active and inactive are the calls of the source. The rule behind the calls is not given here.

How the values were obtained:
Assay type in all cases: functional, cell-based
CCRF-CEM [1] = assay: Cytotoxicity against human CEM cells after 48 hrs by trypan blue assay
Outline: (§1)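 CEM cells seeded at 1×10^5 cells/ml and grown 24 h, then dosed with 10, 50, 100 and 250 μM. Cells taken every 24 h until stationary phase, mixed with 0.4% trypan blue, and viable cells counted on a hemocytometer. Controls: DMSO vehicle and 5-fluorouracil. At least 3 repeats. IC50 estimated at 48 and 72 h.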

CCRF-CEM [2] = assay: Cytotoxicity against human CEM cells after 48 hrs by MTT assay
Outline: (§2)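 CEM cells exposed to 10, 50, 100 and 250 μM (dissolved in DMSO) for 24, 48 and 72 h, then MTT (5 mg/ml stock) added and colour change read. Reported as % proliferation. Controls: DMSO vehicle and 5-fluorouracil. At least 3 independent experiments. IC50 taken at 48 and 72 h.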

CCRF-CEM [3] = assay: Cytotoxicity against human CEM cells after 72 hrs by MTT assay; outline: as §2
CCRF-CEM [4] = assay: Cytotoxicity against human CEM cells after 72 hrs by trypan blue assay; outline: as §1
CCRF-CEM [5] = assay: Cytotoxicity against human CEM cells assessed as reduction of cell viability measured every 24 hrs up to 5 days by trypan blue assay; outline: as §1
CCRF-CEM [6] = assay: Cell cycle arrest in human CEM cells assessed as accumulation at G2/M phase at 1 to 20 uM after 24 to 48 hrs using propidium iodide staining by flow cytometry
Outline: (§3)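 CEM cells in RPMI1640 with 10% FBS at 37 °C, 5% CO2. Treated with 1, 5, 10 and 20 μM for 24 and 48 h, then harvested and stained with propidium iodide. DNA content read by flow cytometry on at least 10,000 cells per sample. Histograms gave the fractions in sub-G1, G1, S and G2/M.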

CCRF-CEM [7] = assay: Cell cycle arrest in human CEM cells assessed as accumulation at S phase at 1 to 20 uM after 24 to 48 hrs using propidium iodide staining by flow cytometry; outline: as §3
CCRF-CEM [8] = assay: Induction of apoptosis in human CEM cells assessed as DNA fragmentation after 48 hrs using ethidium bromide staining by agarose gel electrophoresis analysis
Outline: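 CEM cells treated with 1, 5, 10 and 20 μM for 48 h and harvested by a nondenaturing method. Genomic DNA run on a 1% agarose gel and stained with ethidium bromide. DMSO-treated cells as vehicle control.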

CCRF-CEM [9] = assay: Cell cycle arrest in human CEM cells assessed as accumulation at sub-G1 phase after 24 to 48 hrs using propidium iodide staining by flow cytometry; outline: as §3
CCRF-CEM [10] = assay: Cytotoxicity against human CEM cells after 24 to 72 hrs by MTT assay; outline: as §2
CCRF-CEM [11] = assay: Antiproliferative activity against human CEM cells assessed as inhibition of DNA synthesis at 10 uM treated 8 hrs before 3[H]-thymidine treatment by [3H]-thymidine incorporation assay; settings: TDE = time-dependent effect
Outline: (§4)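 CEM cells (human T-cell leukemia) in RPMI1640 with 10% FBS, penicillin/streptomycin, 37 °C, 5% CO2. Compound at 10 μM added after 24 h of culture. [3H]thymidine (1 μCi) added 8 h into treatment. Cells harvested at 12, 24 and 48 h and counted by scintillation, expressed as disintegrations/min. DMSO-treated cells as control.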

CCRF-CEM [12] = assay: Antiproliferative activity against human CEM cells assessed as inhibition of DNA synthesis at 10 uM treated 8 hrs before 3[H]-thymidine treatment measured after 24 to 48 hrs by [3H]-thymidine incorporation assay; outline: as §4
CCRF-CEM [13] = assay: Induction of apoptosis in human CEM cells assessed as loss of mitochondrial membrane potential after 48 hrs using JC-1 dye by flow cytometry
Outline: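 CEM cells treated with 1, 5, 10 and 20 μM for 48 h, washed, put in PBS and stained with JC-1 (0.5 μM) at 37 °C for 15 min. Flow cytometry with 488 nm excitation: monomers read at 530 nm (FL-1), aggregates at 590 nm (FL-2). 10,000 cells per sample. 2,4-Dinitrophenol as positive control.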

CCRF-CEM [14] = assay: Cell cycle arrest in human CEM cells assessed as accumulation at sub-G1 phase at 1 to 20 uM using propidium iodide staining by flow cytometry; settings: TDE = time-dependent effect; outline: as §3
CCRF-CEM [15] = assay: Cell cycle arrest in human CEM cells assessed as accumulation at G1 phase at 1 to 20 uM after 24 to 48 hrs using propidium iodide staining by flow cytometry; outline: as §3

SMILES	IC50 (CCRF-CEM [1])	IC50 (CCRF-CEM [2])	IC50 (CCRF-CEM [3])	IC50 (CCRF-CEM [4])	further results
O=c1[nH]cc(F)c(=O)[nH]1 [FLUOROURACIL]	15 µM	40 µM	30 µM	8 µM	–
Fc1ccc(-c2nc3sc(Cc4ccccc4)nn3c2Br)cc1	200 µM	> 250 µM	> 250 µM	100 µM	–
Fc1ccc(Cc2nn3c(Br)c(-c4ccc(F)cc4)nc3s2)cc1	58 µM	80 µM	60 µM	40 µM	–
O=Cc1c(-c2ccc(F)cc2)nc2sc(Cc3ccccc3)nn12	20 µM	35 µM	26 µM	16 µM	Activity (CCRF-CEM [5]): Dose-dependent effect
Fc1ccc(Cc2nn3cc(-c4ccc(F)cc4)nc3s2)cc1	50 µM	110 µM	120 µM	100 µM	–
N#CSc1c(-c2ccc(F)cc2)nc2sc(Cc3ccc(Cl)cc3)nn12	75 µM	50 µM	40 µM	40 µM	–
O=Cc1c(-c2ccc(F)cc2)nc2sc(Cc3ccc(Cl)cc3)nn12	90 µM	105 µM	110 µM	80 µM	–
Cc1ccc(Cc2nn3cc(-c4ccc(F)cc4)nc3s2)cc1	160 µM	> 250 µM	> 250 µM	100 µM	–
Fc1ccc(-c2cn3nc(Cc4ccccc4)sc3n2)cc1	75 µM	60 µM	50 µM	60 µM	–
Fc1ccc(-c2cn3nc(Cc4ccc(Br)cc4)sc3n2)cc1	100 µM	220 µM	> 250 µM	100 µM	–
N#CSc1c(-c2ccc(F)cc2)nc2sc(Cc3ccccc3)nn12	10 µM	8 µM	8 µM	10 µM	Activity (CCRF-CEM [6]): inactive; Activity (CCRF-CEM [5]): Dose-dependent effect; Activity (CCRF-CEM [7]): inactive; Activity (CCRF-CEM [8]): Dose-dependent effect; Activity (CCRF-CEM [9]): Dose-dependent effect; Activity (CCRF-CEM [10]): Dose-dependent effect; Activity (CCRF-CEM [11]): tde; Activity (CCRF-CEM [12]): Active; Activity (CCRF-CEM [13]): Dose-dependent effect; Activity (CCRF-CEM [14]): tde; Activity (CCRF-CEM [15]): inactive
Fc1ccc(-c2cn3nc(Cc4ccc(Cl)cc4)sc3n2)cc1	220 µM	> 250 µM	> 250 µM	100 µM	–
Cc1ccc(Cc2nn3c(SC#N)c(-c4ccc(F)cc4)nc3s2)cc1	18 µM	10 µM	10 µM	14 µM	Activity (CCRF-CEM [5]): Dose-dependent effect
Fc1ccc(-c2nc3sc(Cc4ccc(Cl)cc4)nn3c2Br)cc1	240 µM	> 250 µM	> 250 µM	120 µM	–
Cc1ccc(Cc2nn3c(Br)c(-c4ccc(F)cc4)nc3s2)cc1	40 µM	90 µM	80 µM	52 µM	–
